Calls of active or inactive are those of the source. No cut-off for these calls is given here.
What was measured:
A549 [1] = test: Cytotoxicity against human A549 cells assessed as reduction in cell viability incubated for 72 hrs by MTT assay; assay type: functional, cell-based
How it was run: (§1)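 Cells grown in MEM with 10% FBS; about 4×10^3 cells per well, pre-incubated 24 h at 37 °C in 5% CO2, then exposed to compound for 72 h. Seven concentrations, threefold serial dilution from 100 ug/mL initial. MTT at 5 µg/mL terminal concentration for 4 h; formazan dissolved in DMSO, absorbance read at 492 nm against 630 nm reference. IC50 is the average of two determinations.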

HepG2 = test: Cytotoxicity against human HepG2 cells assessed as reduction in cell viability incubated for 72 hrs by MTT assay; assay type: functional, cell-based; settings: HepG2, 72 h; how it was run: as §1
MCF7 = test: Cytotoxicity against human MCF7 cells assessed as reduction in cell viability incubated for 72 hrs by MTT assay; assay type: functional, cell-based; how it was run: as §1
PC-3 = test: Cytotoxicity against human PC3 cells assessed as reduction in cell viability incubated for 72 hrs by MTT assay; assay type: functional, cell-based; how it was run: as §1
[2] = target: Vascular endothelial growth factor receptor 2 (Homo sapiens, UniProt P35968); test: Inhibition of VEGFR2 (unknown origin) incubated for 10 mins using FAM-labeled peptide and ATP by mobility shift assay
[3] = target: Serine/threonine-protein kinase B-raf (Homo sapiens, UniProt P15056); test: Inhibition of BRAF (unknown origin) incubated for 10 mins using FAM-labeled peptide and ATP by mobility shift assay
[4] = target: RAF proto-oncogene serine/threonine-protein kinase (Homo sapiens, UniProt P04049); test: Inhibition of CRAF (unknown origin) incubated for 10 mins using FAM-labeled peptide and ATP by mobility shift assay
How it was run: (§2)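 Mobility shift assay in 384-well plates. Compound, diluted from a 500 μM DMSO stock, preincubated with enzyme 10 min at room temperature. FAM-labelled peptide and ATP then added and the reaction run at 28 °C. Stopped with EDTA-containing buffer and read on Caliper. Inhibition = (max−conversion)/(max−min)×100, with DMSO wells as max and enzyme-free wells as min.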

[5] = target: Hepatocyte growth factor receptor (Homo sapiens, UniProt P08581); test: Inhibition of c-MET (unknown origin) incubated for 10 mins using FAM-labeled peptide and ATP by mobility shift assay
How it was run: as §2, with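 “plates. Kinase buffer: 50 mM HEPES pH 7.5, 10 mM MgCl2, 0.0015% Brij-35, 2 mM DTT.” for “plates.”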

[6] = target: Epidermal growth factor receptor (Homo sapiens, UniProt P00533); test: Inhibition of EGFR (unknown origin) incubated for 10 mins using FAM-labeled peptide and ATP by mobility shift assay
[7] = target: T1, Receptor-type tyrosine-protein kinase FLT3 (Homo sapiens, UniProt P36888); test: Inhibition of FLT3 (unknown origin) incubated for 10 mins using FAM-labeled peptide and ATP by mobility shift assay
T1 sequence (P36888 whole entry): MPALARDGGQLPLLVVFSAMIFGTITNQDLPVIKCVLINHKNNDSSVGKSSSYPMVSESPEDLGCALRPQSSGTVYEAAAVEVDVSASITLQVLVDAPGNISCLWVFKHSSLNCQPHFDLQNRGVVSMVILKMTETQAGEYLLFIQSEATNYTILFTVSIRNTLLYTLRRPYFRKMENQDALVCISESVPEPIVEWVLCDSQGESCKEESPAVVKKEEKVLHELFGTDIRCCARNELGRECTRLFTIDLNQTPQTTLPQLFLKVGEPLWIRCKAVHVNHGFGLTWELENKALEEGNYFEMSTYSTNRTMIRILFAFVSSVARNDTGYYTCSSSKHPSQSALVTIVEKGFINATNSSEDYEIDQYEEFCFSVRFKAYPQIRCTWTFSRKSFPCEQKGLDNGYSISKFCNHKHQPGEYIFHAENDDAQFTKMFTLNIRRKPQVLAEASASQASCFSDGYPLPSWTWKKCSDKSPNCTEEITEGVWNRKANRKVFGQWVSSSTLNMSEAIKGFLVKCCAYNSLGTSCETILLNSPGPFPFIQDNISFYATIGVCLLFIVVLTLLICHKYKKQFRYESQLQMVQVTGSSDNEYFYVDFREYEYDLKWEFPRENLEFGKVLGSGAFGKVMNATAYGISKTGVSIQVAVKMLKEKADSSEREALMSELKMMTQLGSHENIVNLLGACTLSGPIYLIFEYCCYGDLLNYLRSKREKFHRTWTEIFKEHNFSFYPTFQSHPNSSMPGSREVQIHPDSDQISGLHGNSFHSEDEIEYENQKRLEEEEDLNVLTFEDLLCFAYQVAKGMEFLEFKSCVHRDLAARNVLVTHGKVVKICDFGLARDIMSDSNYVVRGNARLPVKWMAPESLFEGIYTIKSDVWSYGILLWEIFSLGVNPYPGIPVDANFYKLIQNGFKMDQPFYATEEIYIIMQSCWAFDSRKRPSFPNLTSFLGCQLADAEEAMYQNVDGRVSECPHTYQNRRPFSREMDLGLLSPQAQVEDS
How it was run: as §2, with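 “plates. Kinase buffer: 50 mM HEPES pH 7.5, 10 mM MgCl2, 0.0015% Brij-35, 2 mM DTT.” for “plates.”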

A549 [8] = test: Induction of morphological changes in human A549 cells assessed as induction of cell shrinking at 1.85 uM incubated for 12 hrs by acridine orange dye based inverted microscopy and fluorescence microscopy; assay type: functional
How it was run: (§3)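 Untreated control included. A549 cells exposed 12 h at 1.85 μM, then single-stained with acridine orange. Nuclei and morphology examined by inverted and fluorescence microscopy.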

A549 [9] = test: Induction of morphological changes in human A549 cells assessed as induction of chromatin condensation at 1.85 uM incubated for 12 hrs by acridine orange dye based inverted microscopy and fluorescence microscopy; assay type: functional, cell-based; how it was run: as §3
A549 [10] = test: Induction of morphological changes in human A549 cells assessed as induction of DNA fragmentation at 1.85 uM incubated for 12 hrs by acridine orange dye based inverted microscopy and fluorescence microscopy; assay type: functional, cell-based; how it was run: as §3
A549 [11] = test: Induction of apoptosis in human A549 cells assessed as early apoptotic cell level at 3 uM incubated for 48 hrs by Annexin VFITC and propidium iodide staining based flow cytometry (reference value: 0.64%); assay type: functional
How it was run: (§4)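 A549 cells seeded in RPMI 1640 and treated 48 h at 3, 6 or 12 µM. Cells then stained with Annexin V-FITC plus propidium iodide, 30 min at 4 °C in the dark, and analysed on a FACS Calibur flow cytometer.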

A549 [12] = test: Induction of apoptosis in human A549 cells assessed as viable cell level at 6 uM incubated for 48 hrs by Annexin VFITC and propidium iodide staining based flow cytometry (reference value: 93.27%); assay type: functional; how it was run: as §4
A549 [13] = test: Induction of apoptosis in human A549 cells assessed as necrotic cell level at 6 uM incubated for 48 hrs by Annexin VFITC and propidium iodide staining based flow cytometry (reference value: 2.69%); assay type: functional; how it was run: as §4
A549 [14] = test: Induction of apoptosis in human A549 cells assessed as late apoptotic cell level at 12 uM incubated for 48 hrs by Annexin VFITC and propidium iodide staining based flow cytometry (reference value: 3.4%); assay type: functional; how it was run: as §4

Vascular endothelial growth factor receptor 2, sequence (P35968 whole entry): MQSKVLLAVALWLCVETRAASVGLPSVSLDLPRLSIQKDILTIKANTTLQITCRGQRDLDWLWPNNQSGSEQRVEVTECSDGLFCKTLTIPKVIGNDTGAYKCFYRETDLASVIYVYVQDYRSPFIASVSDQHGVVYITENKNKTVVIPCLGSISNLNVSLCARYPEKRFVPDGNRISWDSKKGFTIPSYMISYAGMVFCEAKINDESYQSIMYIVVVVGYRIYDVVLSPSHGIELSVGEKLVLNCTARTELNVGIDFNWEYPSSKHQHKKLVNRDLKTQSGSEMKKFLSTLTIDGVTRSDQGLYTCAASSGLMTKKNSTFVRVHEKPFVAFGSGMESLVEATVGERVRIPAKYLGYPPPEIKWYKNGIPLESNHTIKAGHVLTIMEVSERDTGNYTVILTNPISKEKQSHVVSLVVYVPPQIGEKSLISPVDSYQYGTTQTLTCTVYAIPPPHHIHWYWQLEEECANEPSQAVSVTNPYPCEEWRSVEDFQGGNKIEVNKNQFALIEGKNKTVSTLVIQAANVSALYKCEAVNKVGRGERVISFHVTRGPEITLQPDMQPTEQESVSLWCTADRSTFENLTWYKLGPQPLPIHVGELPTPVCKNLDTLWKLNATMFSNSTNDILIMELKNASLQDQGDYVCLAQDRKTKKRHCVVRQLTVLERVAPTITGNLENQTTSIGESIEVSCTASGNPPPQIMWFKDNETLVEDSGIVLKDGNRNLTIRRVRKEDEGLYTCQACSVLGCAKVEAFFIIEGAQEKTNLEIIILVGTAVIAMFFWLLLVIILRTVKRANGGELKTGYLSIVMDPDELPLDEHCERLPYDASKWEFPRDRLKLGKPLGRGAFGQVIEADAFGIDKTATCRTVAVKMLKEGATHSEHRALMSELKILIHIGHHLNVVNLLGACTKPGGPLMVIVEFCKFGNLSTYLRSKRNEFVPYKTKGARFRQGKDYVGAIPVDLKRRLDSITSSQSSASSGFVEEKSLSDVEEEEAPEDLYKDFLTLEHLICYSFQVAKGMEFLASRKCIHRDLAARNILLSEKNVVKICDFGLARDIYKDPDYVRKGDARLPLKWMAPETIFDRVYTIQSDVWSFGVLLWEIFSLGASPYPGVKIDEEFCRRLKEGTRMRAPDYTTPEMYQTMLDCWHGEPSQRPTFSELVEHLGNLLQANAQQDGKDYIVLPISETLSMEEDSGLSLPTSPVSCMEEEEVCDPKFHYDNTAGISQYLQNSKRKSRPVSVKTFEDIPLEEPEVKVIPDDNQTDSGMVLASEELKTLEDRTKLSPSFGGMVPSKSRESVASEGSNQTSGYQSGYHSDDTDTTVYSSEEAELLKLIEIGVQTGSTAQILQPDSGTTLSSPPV
Epidermal growth factor receptor, sequence (P00533 whole entry): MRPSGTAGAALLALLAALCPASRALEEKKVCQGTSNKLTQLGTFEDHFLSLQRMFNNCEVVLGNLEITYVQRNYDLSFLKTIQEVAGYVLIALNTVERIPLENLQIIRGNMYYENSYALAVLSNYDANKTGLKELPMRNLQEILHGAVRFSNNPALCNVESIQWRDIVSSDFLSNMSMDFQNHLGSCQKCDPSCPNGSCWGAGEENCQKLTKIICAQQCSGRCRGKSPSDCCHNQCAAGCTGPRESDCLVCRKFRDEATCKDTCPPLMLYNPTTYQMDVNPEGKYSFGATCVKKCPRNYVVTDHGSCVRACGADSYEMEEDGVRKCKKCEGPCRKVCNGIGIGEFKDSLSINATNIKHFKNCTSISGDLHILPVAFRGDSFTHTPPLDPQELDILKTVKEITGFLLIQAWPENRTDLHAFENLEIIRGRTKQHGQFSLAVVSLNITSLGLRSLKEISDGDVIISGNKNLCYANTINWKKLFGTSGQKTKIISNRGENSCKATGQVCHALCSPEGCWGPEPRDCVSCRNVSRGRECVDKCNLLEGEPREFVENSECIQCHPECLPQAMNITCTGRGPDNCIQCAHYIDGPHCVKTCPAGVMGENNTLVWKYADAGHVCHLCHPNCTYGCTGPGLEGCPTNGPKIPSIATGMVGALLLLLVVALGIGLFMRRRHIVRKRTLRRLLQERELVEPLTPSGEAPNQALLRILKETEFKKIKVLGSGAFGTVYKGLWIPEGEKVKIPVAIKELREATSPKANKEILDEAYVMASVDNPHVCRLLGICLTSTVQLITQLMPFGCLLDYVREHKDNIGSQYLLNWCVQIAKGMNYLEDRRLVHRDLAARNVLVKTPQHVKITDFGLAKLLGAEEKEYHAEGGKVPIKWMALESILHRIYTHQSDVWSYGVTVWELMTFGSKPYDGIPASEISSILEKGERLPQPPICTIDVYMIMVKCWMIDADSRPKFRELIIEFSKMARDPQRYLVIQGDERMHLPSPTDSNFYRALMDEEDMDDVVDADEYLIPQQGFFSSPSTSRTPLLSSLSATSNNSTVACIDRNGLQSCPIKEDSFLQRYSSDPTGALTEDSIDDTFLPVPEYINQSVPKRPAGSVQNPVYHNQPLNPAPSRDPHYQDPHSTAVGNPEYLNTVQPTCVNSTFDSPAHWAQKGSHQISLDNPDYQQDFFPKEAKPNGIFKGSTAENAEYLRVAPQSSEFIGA
Serine/threonine-protein kinase B-raf, sequence (P15056 whole entry): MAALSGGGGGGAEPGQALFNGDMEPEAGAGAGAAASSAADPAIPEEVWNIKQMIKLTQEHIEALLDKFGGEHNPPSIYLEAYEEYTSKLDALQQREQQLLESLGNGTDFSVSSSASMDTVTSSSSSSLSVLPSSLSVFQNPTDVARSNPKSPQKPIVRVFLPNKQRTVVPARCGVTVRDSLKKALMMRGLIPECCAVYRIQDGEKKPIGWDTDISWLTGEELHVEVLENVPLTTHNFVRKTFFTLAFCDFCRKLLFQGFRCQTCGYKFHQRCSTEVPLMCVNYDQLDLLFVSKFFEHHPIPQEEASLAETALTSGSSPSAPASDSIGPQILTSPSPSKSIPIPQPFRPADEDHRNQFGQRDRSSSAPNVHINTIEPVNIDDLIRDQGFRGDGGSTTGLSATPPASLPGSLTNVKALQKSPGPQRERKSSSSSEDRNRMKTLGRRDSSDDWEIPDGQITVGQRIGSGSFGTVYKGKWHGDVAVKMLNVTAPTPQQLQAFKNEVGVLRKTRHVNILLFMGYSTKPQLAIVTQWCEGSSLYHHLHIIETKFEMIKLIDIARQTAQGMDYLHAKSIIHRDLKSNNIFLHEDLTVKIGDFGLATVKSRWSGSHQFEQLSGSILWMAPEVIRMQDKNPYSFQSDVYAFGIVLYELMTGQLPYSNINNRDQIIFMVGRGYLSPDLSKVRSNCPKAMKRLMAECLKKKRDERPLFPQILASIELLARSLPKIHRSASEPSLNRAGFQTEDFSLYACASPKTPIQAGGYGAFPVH
Hepatocyte growth factor receptor, sequence (P08581 whole entry): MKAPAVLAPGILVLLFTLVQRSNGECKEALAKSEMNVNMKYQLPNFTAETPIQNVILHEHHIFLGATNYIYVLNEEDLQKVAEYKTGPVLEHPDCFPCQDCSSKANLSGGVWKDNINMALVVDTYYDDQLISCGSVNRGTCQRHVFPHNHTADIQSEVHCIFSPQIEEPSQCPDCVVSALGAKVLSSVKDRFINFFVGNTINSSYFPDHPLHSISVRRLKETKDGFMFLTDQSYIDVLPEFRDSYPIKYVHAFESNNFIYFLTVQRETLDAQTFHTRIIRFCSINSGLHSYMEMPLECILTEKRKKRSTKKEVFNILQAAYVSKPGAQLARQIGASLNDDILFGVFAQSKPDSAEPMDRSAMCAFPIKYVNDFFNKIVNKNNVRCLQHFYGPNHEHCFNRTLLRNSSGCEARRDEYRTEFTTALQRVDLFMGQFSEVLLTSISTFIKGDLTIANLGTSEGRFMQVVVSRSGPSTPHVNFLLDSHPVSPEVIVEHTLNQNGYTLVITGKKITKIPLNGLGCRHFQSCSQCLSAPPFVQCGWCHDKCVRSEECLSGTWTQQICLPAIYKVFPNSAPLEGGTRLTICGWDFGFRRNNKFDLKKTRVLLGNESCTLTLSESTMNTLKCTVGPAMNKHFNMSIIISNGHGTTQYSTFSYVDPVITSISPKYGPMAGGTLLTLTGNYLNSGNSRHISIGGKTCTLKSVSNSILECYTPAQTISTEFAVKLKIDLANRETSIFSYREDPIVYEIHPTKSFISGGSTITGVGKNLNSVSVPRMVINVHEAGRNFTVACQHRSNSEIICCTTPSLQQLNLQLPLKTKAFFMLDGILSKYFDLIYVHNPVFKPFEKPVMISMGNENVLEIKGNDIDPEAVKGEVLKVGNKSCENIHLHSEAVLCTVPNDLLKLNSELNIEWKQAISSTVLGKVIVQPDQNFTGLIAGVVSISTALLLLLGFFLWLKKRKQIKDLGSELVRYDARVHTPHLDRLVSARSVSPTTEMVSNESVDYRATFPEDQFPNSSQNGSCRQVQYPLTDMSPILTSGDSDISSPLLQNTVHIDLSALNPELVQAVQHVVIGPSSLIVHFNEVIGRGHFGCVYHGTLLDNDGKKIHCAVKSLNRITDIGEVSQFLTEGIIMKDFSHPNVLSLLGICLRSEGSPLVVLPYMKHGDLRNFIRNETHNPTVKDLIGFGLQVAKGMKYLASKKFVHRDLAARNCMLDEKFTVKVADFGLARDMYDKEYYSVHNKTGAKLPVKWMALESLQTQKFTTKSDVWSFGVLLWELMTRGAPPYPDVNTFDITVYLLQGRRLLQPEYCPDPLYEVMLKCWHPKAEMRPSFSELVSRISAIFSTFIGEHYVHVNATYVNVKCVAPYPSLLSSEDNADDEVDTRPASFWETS

IC50 [2]: 560 nM
IC50 [3]: 3400 nM
IC50 [4]: 7900 nM
IC50 [5]: 540 nM
IC50 [6]: > 10000 nM
IC50 [7]: 5200 nM
SMILES: CNC(=O)c1cc(Oc2ccc(C3=NNC(c4cccc(Br)c4)C3)cc2)ccn1 (stereo not given)
Activity (A549 [1]): Dose-dependent effect
IC50 (A549 [1]; A549, 72 h): 2840 nM
IC50 (HepG2): 1850 nM
Activity (MCF7): Dose-dependent effect
IC50 (MCF7; MCF7, 72 h): 1960 nM
Activity (PC-3): Dose-dependent effect
IC50 (PC-3; PC-3, 72 h): 3540 nM
Activity (A549 [8]): Active
Activity (A549 [9]): Active
Activity (A549 [10]): Active
Activity (A549 [11]): 2.2%
Activity (A549 [12]): 81.93%
Activity (A549 [13]): 1.24%
Activity (A549 [14]): 10.05%

From ChEMBL document CHEMBL4177575 (Bioorg Med Chem, 2017)
